What follows are compounds tested against Sphingosine 1-phosphate receptor 3 (Homo sapiens) (UniProt Q99500) (assay: Inhibitory effect towards Sphingosine 1-phosphate receptor Edg-3 (EDG3)). Settings: concentration not given here.
Sphingosine 1-phosphate receptor 3 (Homo sapiens), sequence (Q99500 whole entry): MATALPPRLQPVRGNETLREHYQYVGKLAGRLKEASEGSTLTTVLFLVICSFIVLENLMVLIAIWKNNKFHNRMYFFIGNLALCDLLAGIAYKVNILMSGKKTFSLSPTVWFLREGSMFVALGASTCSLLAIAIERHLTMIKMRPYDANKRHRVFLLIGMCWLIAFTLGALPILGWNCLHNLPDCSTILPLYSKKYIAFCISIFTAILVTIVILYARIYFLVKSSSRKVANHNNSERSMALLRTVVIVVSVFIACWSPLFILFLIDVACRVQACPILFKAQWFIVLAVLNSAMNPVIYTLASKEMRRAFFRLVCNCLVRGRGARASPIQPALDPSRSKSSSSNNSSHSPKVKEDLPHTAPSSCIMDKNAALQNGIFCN
Design: concentration or dose not given beside the values
Method in brief: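 Hela cells transfected with human EDG3 cDNA, seeded in DMEM/10% FBS for 24 h at 37 °C, then in MEM for 24 h. Cells are loaded with 5 µM Calcium Green-1 AM in D-PBS(+) for 60 min, given 10 µM test compound for 5 min, then challenged with 1 µM S1P. Fluorescence (ex 485/em 535 nm) is read every 3 s for 30 s. Inhibition (%) is the RFU difference versus the 0.1% DMSO control, averaged over triplicate wells, run on three separate days.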
CCCCCCCCCc1ccc(C2N[C@H](C(=O)O)CS2)cc1 (stereo partly drawn) gave an inhibition of 21.9%.
For CCCCCCCCCCCCC1NC(C(=O)O)CS1 (stereo not drawn), the inhibition was 15.9%.
In the case of CCCCCCCCCC1NC(C(=O)O)CS1 (stereo not drawn), the inhibition was 14.8%.
CCCCCCCCCCCCCC1NC(C(=O)O)CS1 (stereo not drawn) was tested, and the inhibition was 6.6%.
With CCCCCCCCCCC1NC(C(=O)O)CCS1 (stereo not drawn) the inhibition was 9.3%.
With CCCCCCCCCCC1NC(C(=O)O)CS1 (stereo not drawn) the inhibition was 26.4%.
In the case of CCCCCCCc1ccc(C2N[C@H](C(=O)O)CS2)cc1 (stereo partly drawn), the inhibition was 42.9%.
CCCCCCCCCCCCCC1NC(C(=O)O)CCS1 (stereo not drawn) showed an inhibition of 5.9%.
Work on CCCCCCCc1cccc(C2N[C@H](C(=O)O)CS2)c1 (stereo partly drawn) yielded an inhibition of 43.4%.
For CCCCCCCCCCC[C@H]1N[C@H](C(=O)O)CS1, the inhibition was 37.6%.
Work on CCCCCc1cccc(C2N[C@H](C(=O)O)CS2)c1 (stereo partly drawn) yielded an inhibition of 9.9%.
CCCCCCCCCC[C@H]1N[C@H](C(=O)O)CS1 showed an inhibition of 34.5%.
Work on CCCCCCCCCCCCC1NC(C(=O)O)CCS1 (stereo not drawn) yielded an inhibition of 0.3%.
In the case of CCCCCCCCCc1cccc(C2N[C@H](C(=O)O)CS2)c1 (stereo partly drawn), the inhibition was 37.2%.
CCCCCCCCCCCC1NC(C(=O)O)CCS1 (stereo not drawn) was tested, and the inhibition was 9.4%.
Work on CCCCCCC1NC(C(=O)O)CS1 (stereo not drawn) yielded an inhibition of 0%.
With CCCCCc1ccc(C2N[C@H](C(=O)O)CS2)cc1 (stereo partly drawn) the inhibition was 13%.
Work on CCCCCCCCCC1NC(C(=O)O)CCS1 (stereo not drawn) yielded an inhibition of 6.9%.

From ChEMBL document CHEMBL1135621, “Development of novel EDG3 antagonists using a 3D database search and their structure-activity relationships” (J Med Chem, 2002)
